Data published in ChEMBL document CHEMBL3112577, “Discovery of novel chiral diazepines as bombesin receptor subtype-3 (BRS-3) agonists with low brain penetration” (Bioorg Med Chem Lett, 2014).
Values after ≈ are worked out from the molar mass of the structure shown.

Tests used:
[1] = molecular target: T1, Bombesin receptor subtype-3 (Mus musculus, UniProt O54798); assay: Agonist activity at mouse BRS-3 expressed in CHOK1 cells after 1 hr by HTRF assay; assay type: cell-based, CHO-K1
T1 sequence (O54798 whole entry): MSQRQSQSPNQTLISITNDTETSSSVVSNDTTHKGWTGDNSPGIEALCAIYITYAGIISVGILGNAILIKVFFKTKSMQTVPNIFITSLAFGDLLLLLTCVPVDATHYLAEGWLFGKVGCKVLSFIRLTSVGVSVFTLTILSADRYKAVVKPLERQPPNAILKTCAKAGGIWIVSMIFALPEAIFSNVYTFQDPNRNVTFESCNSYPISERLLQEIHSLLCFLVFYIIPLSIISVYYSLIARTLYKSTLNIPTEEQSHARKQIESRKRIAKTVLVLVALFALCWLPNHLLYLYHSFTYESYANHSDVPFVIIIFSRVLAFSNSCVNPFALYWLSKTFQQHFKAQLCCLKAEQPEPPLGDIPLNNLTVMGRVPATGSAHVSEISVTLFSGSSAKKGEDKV
Procedure, shortened: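 CHO-K1 cells stably expressing mouse BRS-3 were plated at 200,000 cells/well and grown 24 h at 37 °C in CO₂. Compounds in HAM with 0.1% BSA plus 20 mM LiCl were added for 1 h at 37 °C. IP1 was detected by HTRF with d2-IP1 and cryptate anti-IP1 antibody after overnight at 4 °C in the dark, read as the 665/620 nm ratio and converted with on-plate IP1 standards. EC50 came from a nonlinear curve fit, averaged over at least 3 runs.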

[2] = molecular target: T2, Bombesin receptor subtype-3 (Homo sapiens, UniProt P32247); assay: Agonist activity at human BRS-3 expressed in CHOK1 cells after 1 hr by HTRF assay; assay type: cell-based, CHO-K1
T2 sequence (P32247 whole entry): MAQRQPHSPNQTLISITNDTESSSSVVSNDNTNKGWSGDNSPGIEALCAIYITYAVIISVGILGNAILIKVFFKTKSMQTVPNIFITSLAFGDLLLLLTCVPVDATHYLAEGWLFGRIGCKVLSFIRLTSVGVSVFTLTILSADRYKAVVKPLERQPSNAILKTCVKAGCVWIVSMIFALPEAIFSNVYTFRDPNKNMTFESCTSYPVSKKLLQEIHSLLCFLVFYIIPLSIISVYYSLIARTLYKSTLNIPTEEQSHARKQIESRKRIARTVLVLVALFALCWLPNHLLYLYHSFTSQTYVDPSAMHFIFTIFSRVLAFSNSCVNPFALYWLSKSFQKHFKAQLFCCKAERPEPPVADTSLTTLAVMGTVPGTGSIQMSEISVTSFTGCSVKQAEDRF

[3] = Octanol-phosphate buffered saline distribution coefficient, log D of the compound at pH 7.4; assay type: physicochemical
Procedure, shortened: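 LogD was measured as partitioning between 1-octanol and phosphate-buffered saline at pH 7.4.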

[4] = Fraction unbound in mouse plasma; assay type: ADME, cell-free
[5] = AUC in mouse at 10 mg/kg, po; assay type: ADME, organism-based; set-up: dose 10 mg/kg, route oral; details: plasma
Procedure, shortened: (§1)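 Two mice per compound given 10 mg/kg orally in DMA/PG/(20%HPbCD/saline) 10/10/80; values are the average of the 2 mice.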

[6] = Cmax in mouse at 10 mg/kg, po; assay type: ADME, organism-based; set-up: dose 10 mg/kg, route oral; details: in vivo; procedure, shortened: as §1
[7] = Solubility of the compound in JP2; assay type: physicochemical
[8] = Ratio of drug level in brain to plasma of mouse at 30 mg/kg, po after 2.5 hrs; assay type: ADME, organism-based; set-up: dose 30 mg/kg, route oral
Procedure, shortened: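 Mice given a single oral dose of 30 mg/kg. Brain and plasma concentrations were measured 2.5 h after dosing, and Kp brain was taken as the brain-to-plasma concentration ratio.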

[9] = Metabolic stability in mouse liver microsomes assessed as compound remaining after 0.5 hrs; assay type: ADME, Microsome; details: read-out: Stability
Procedure, shortened: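 Compound was incubated 0.5 h with mouse liver microsomes and the percentage of parent remaining was reported.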

[10] = Solubility of the compound in JP1; assay type: physicochemical
[11] = Half life in mouse at 10 mg/kg, po; assay type: ADME, organism-based; set-up: dose 10 mg/kg, route oral; details: in vivo; procedure, shortened: as §1

EC50 [1] | EC50 [2] | logD [3] | SMILES | also measured
22 nM | 1.4 nM | – | CC(C)(O)c1nc(-c2cccc3c2N(S(=O)(=O)c2ccc(OC(F)(F)F)cc2)Cc2ccc(C(F)(F)F)nc2N3)no1 | –
34 nM | 131 nM | – | CC(C)C1CN(Cc2ccccc2)c2ccccc2CN1C(=O)Nc1cccc(N2CCOCC2)c1 (stereo not given) | –
256 nM | 916 nM | – | CC(=O)N1Cc2ccccc2N(Cc2ccccc2)CC1C(C)C (stereo not given) | –
106 nM | 156 nM | 3.2 | O=C(Cc1cccc(Oc2cccnc2)c1)N1CCNc2nc(C(F)(F)F)ccc2C1 | –
621 nM | 977 nM | 3.3 | O=C(Cc1cccc(Oc2ccncc2)c1)N1CCNc2nc(C(F)(F)F)ccc2C1 | –
2.8 nM | 9.5 nM | 3.6 | Cc1ccc(Oc2cccc(CC(=O)N3CCNc4nc(C(F)(F)F)ccc4C3)c2)cn1 | –
1780 nM | 2040 nM | – | COc1cccc(CC(=O)N2CCNc3nc(C(F)(F)F)ccc3C2)c1 | –
1210 nM | 2050 nM | – | CCOc1cccc(CC(=O)N2CCNc3nc(C(F)(F)F)ccc3C2)c1 | –
569 nM | 381 nM | – | CC(C)Oc1cccc(CC(=O)N2CCNc3nc(C(F)(F)F)ccc3C2)c1 | –
52 nM | 59 nM | – | CCCCOc1cccc(CC(=O)N2CCNc3nc(C(F)(F)F)ccc3C2)c1 | –
62 nM | 70 nM | 4.3 | CC(C)COc1cccc(CC(=O)N2CCNc3nc(C(F)(F)F)ccc3C2)c1 | –
121 nM | 199 nM | – | CC(C)(C)COc1cccc(CC(=O)N2CCNc3nc(C(F)(F)F)ccc3C2)c1 | –
100 nM | 41 nM | – | O=C(Cc1cccc(OC2CCCC2)c1)N1CCNc2nc(C(F)(F)F)ccc2C1 | –
8.7 nM | 8.1 nM | 4.4 | O=C(Cc1cccc(OC2CCCCC2)c1)N1CCNc2nc(C(F)(F)F)ccc2C1 | –
19 nM | 12 nM | 4.1 | O=C(Cc1cccc(Oc2ccccc2)c1)N1CCNc2nc(C(F)(F)F)ccc2C1CO (stereo not given) | –
2260 nM | 1560 nM | – | O=C(O)C1c2ccc(C(F)(F)F)nc2NCCN1C(=O)Cc1cccc(Oc2ccccc2)c1 (stereo not given) | –
11 nM | 11 nM | – | O=C(Cc1cccc(Oc2ccccc2)c1)N1CCNc2nc(C(F)(F)F)ccc2C1CCO (stereo not given) | –

EC50 [1] | EC50 [2] | logD [3] | SMILES | also measured
15 nM | 13 nM | 1.2 | O=C(O)CC1c2ccc(C(F)(F)F)nc2NCCN1C(=O)Cc1cccc(Oc2ccccc2)c1 (stereo not given) | –
3.4 nM | 1.6 nM | 1.2 | O=C(O)C[C@@H]1c2ccc(C(F)(F)F)nc2NCCN1C(=O)Cc1cccc(Oc2ccccc2)c1 | –
3120 nM | 2070 nM | 1.2 | O=C(O)C[C@H]1c2ccc(C(F)(F)F)nc2NCCN1C(=O)Cc1cccc(Oc2ccccc2)c1 | –
2.7 nM | 1.7 nM | 1.2 | O=C(O)C[C@@H]1c2ccc(C(F)(F)F)nc2NCCN1C(=O)Cc1cccc(Oc2ccc(F)cc2)c1 | –
62 nM | 17 nM | 0.9 | CC(C)COc1cccc(CC(=O)N2CCNc3nc(C(F)(F)F)ccc3[C@H]2CC(=O)O)c1 | fraction unbound [4]: 0.033; AUC [5]: 390 ng·h/mL; Cmax [6]: 360 ng/mL; solubility [7]: 810 µg/mL (≈ 1740 µM); Kp at 2.5 h [8]: 0.043; remaining at 0.5 h [9]: 70%; solubility [10]: 40 µg/mL (≈ 85.9 µM); half-life [11]: 3.7 h
3.5 nM | 1.7 nM | 0.3 | Cc1ccc(Oc2cccc(CC(=O)N3CCNc4nc(C(F)(F)F)ccc4[C@H]3CC(=O)O)c2)cn1 | fraction unbound [4]: 0.046; AUC [5]: 200 ng·h/mL; Cmax [6]: 90 ng/mL; solubility [7]: 950 µg/mL (≈ 1900 µM); Kp at 2.5 h [8]: 0.002; remaining at 0.5 h [9]: 94%; solubility [10]: 960 µg/mL (≈ 1920 µM); half-life [11]: 2.6 h
227 nM | 48 nM | – | CC(C)(C)c1ccc(CC(=O)N2Cc3ccc(C(F)(F)F)nc3Nc3ccccc32)cc1 | –
> 10000 nM | 368 nM | – | O=C(Cc1ccc(Oc2ccccc2)cc1)N1Cc2ccc(C(F)(F)F)nc2Nc2ccccc21 | –
46 nM | 25 nM | – | O=C(Cc1cccc(Oc2ccccc2)c1)N1Cc2ccc(C(F)(F)F)nc2Nc2ccccc21 | –
12.2 nM | 8.5 nM | 4.5 | O=C(Cc1cccc(Oc2ccccc2)c1)N1CCNc2nc(C(F)(F)F)ccc2C1 | fraction unbound [4]: 0.0067; AUC [5]: 41 ng·h/mL; Cmax [6]: 60 ng/mL; solubility [7]: 5.1 µg/mL (≈ 11.9 µM); Kp at 2.5 h [8]: 0.72; remaining at 0.5 h [9]: 0.7%; solubility [10]: 11 µg/mL (≈ 25.7 µM); half-life [11]: 0.82 h
1380 nM | 4380 nM | – | O=C(Nc1cccc(Oc2ccccc2)c1)N1CCNc2nc(C(F)(F)F)ccc2C1 | –
3.5 nM | 6.9 nM | 4.5 | O=C(Cc1cccc(Oc2ccccc2F)c1)N1CCNc2nc(C(F)(F)F)ccc2C1 | –
8.7 nM | 6.8 nM | 4.8 | O=C(Cc1cccc(Oc2cccc(F)c2)c1)N1CCNc2nc(C(F)(F)F)ccc2C1 | –
2.7 nM | 3.6 nM | 4.6 | O=C(Cc1cccc(Oc2ccc(F)cc2)c1)N1CCNc2nc(C(F)(F)F)ccc2C1 | –
1 nM | 1.3 nM | > 4.8 | Cc1ccc(Oc2cccc(CC(=O)N3CCNc4nc(C(F)(F)F)ccc4C3)c2)cc1 | –
244 nM | 254 nM | 3.2 | O=C(Cc1cccc(Oc2ccccn2)c1)N1CCNc2nc(C(F)(F)F)ccc2C1 | –

SMILES | EC50 [1] | EC50 [2] | logD [3] | also measured
CC(C)(C)c1ccc(C(=O)N2Cc3ccc(C(F)(F)F)nc3Nc3ccccc32)cc1 | > 10000 nM | > 10000 nM | – | –
